{"data": "Results of several laboratories", "MMP14": "Matrix metalloproteinase-14 (MMP14, Homo sapiens, UniProt P50281)", "Kir1 channel protein": "Kir1 channel protein (Aedes aegypti, UniProt L0EQS9)", "CYP2E1": "Cytochrome P450 2E1 (CYP2E1, Homo sapiens, UniProt P05181)"}
{"Compound": "Cn1cc(-c2cc3cc(-c4cc(C(=O)NCc5ccc(C(=O)O)cc5)nn4C)ccc3[nH]2)cn1", "target": "MMP14", "test": "enzyme activity, inhibitor", "IC50 [µM]": "> 20"}
{"Compound": "O=S(=O)(c1ccc(Cl)cc1)N1CCN(c2ccc(C(F)(F)F)c(NCc3ccncc3)c2)CC1", "target": "Kir1 channel protein", "test": "ion flux, inhibitor", "IC50 [µM]": "4 to 9"}
{"Compound": "CC(C)=CCCC(C)=CCn1cc(CC(P(=O)(O)O)P(=O)(O)O)nn1", "target": "Protein farnesyltransferase (Rattus norvegicus, UniProt Q02293+Q04631)", "test": "enzyme activity, inhibitor, HPLC", "IC50 [µM]": 500}
{"Compound": "CS(=O)(=O)N1CCN(c2ccc([N+](=O)[O-])c(NCc3cccnc3)c2)CC1", "target": "Kir1 channel protein", "test": "ion flux, inhibitor", "IC50 [µM]": 44}
{"Compound": "CN1CCN(c2ccc(Nc3ncc4cc(C#N)c(=O)n(C5CCCC5)c4n3)cc2)CC1", "target": "Calcium/calmodulin-dependent protein kinase type 1 (CAMK1, Homo sapiens, UniProt Q14012)", "test": "enzyme activity, inhibitor", "IC50 [µM]": "> 10"}
{"Compound": "O=[N+]([O-])c1ccc(N2CCN(S(=O)(=O)c3ccccc3)CC2)cc1NCc1cccnc1", "target": "Kir1 channel protein", "test": "ion flux, inhibitor", "IC50 [µM]": 0.55}
{"Compound": "O=C1Nc2cc(Oc3ccc4c(c3)NC(=O)C4=O)ccc2C1=O", "target": "Protein-glutamine gamma-glutamyltransferase (TGM2, Homo sapiens, UniProt P21980)", "test": "enzyme activity, inhibitor", "IC50 [µM]": "30 to 40"}
{"Compound": "COc1cc(C[C@H]2C(=O)OC[C@@H]2Cc2ccc(OC)c(OC)c2)ccc1O", "target": "Dual 3',5'-cyclic-AMP and -GMP phosphodiesterase 11A (PDE11A, Homo sapiens, UniProt Q9HCR9)", "test": "enzyme activity, inhibitor", "IC50 [µM]": "> 20"}
{"Compound": "CCc1cc(/C(C)=N/OCc2ccc(C3CCCCC3)c(C(F)(F)F)c2)ccc1CN1CC(C(=O)O)C1", "target": "CYP2E1", "test": "enzyme activity, inhibitor", "test system": "human, liver microsomes", "conditions": "20 min", "IC50 [µM]": "> 0.5"}
{"Compound": "C=CC(=O)Nc1cc(Nc2nccc(Nc3cc(Cl)c(F)cc3C(C)(C)O)n2)c(OC)cc1N1CC[C@@H](N(C)C)C1", "target": "CYP2E1", "test": "enzyme activity, inhibitor", "test system": "human, liver microsomes", "IC50 [µM]": "> 30"}
{"Compound": "Cc1cnc(-c2ccc(-c3ccc(NC(=O)Nc4c(F)cc(F)cc4F)cc3F)c3c2C(=O)NC3)[nH]1", "target": "Vascular endothelial growth factor receptor 1 (FLT1, Homo sapiens, UniProt P17948)", "test": "enzyme activity, inhibitor", "IC50 [µM]": "> 1"}
{"Compound": "O=C(Oc1nsnc1N1CCCCC1)N1CCOCC1", "target": "Monoacylglycerol lipase ABHD6 (ABHD6, Homo sapiens, UniProt Q9BV23)", "test": "enzyme activity, inhibitor, fluorescence", "conditions": "lysate", "IC50 [µM]": 0.052}
{"Compound": "CCC1(c2ccc(C)cc2)C(=O)N(C(=O)OC(C)C)N1C(=O)OC(C)C (stereo not drawn)", "target": "Prolyl endopeptidase (Mus musculus, UniProt Q9QUR6)", "test": "enzyme activity, inhibitor", "IC50 [µM]": 4.5}
{"Compound": "COc1ccc(F)cc1C(=O)NCc1ccc(-c2nn([C@@H](C)C(F)(F)F)c(N)c2C(N)=O)cc1", "target": "Tyrosine-protein kinase BTK (BTK, Homo sapiens, UniProt Q06187, C481R)", "test": "phosphorylation in cells, inhibitor", "IC50 [µM]": 0.0126}
{"Compound": "O=[N+]([O-])c1ccc(N2CCN(S(=O)(=O)c3ccc(Cl)cc3)CC2)cc1NCc1cccnc1", "target": "Kir1 channel protein", "test": "ion flux, inhibitor", "IC50 [µM]": 1.47}
{"Compound": "Cc1noc(-c2cc3cc(-c4cc(C(=O)NCc5ccc(C(=O)O)cc5)nn4C)ccc3[nH]2)n1", "target": "MMP14", "test": "enzyme activity, inhibitor", "IC50 [µM]": "> 20"}
{"Compound": "Cc1cc(O)cc(C)c1C[C@H](NC(=O)[C@@H]1CCCN1C(=O)[C@H](CCCNC(=N)N)NC(=O)[C@H](CCCNC(=N)N)N(C)C(=O)CNC(=O)[C@@H](CO)NC(=O)CNC(=O)[C@H](Cc1cn(CCNC(=O)[C@H](CCCNC(=N)N)NC(=O)[C@H](CC(C)C)NC(=O)C2OC2C(=O)O)nn1)NC(=O)CN1CCN(CC(=O)O)CCN(CC(=O)O)CCN(CC(=O)O)CC1)C(=O)N[C@H](C(=O)N[C@@H](CC(C)C)C(=O)O)C(C)(C)C (mixture of isomers)", "target": "Neurotensin receptor type 1 (NTSR1, Homo sapiens, UniProt P30989)", "test": "ligand displacement, radioligand", "IC50 [µM]": 0.073}
{"Compound": "N#Cc1ccc(N2CCN(S(=O)(=O)c3ccc(Cl)cc3)CC2)cc1NCc1ccncc1", "target": "Kir1 channel protein", "test": "ion flux, inhibitor", "IC50 [µM]": 0.738}
